Measurements taken from ChEMBL document CHEMBL1125479, “Methoxytetrahydropyrans. A new series of selective and orally potent 5-lipoxygenase inhibitors” (J Med Chem, 1992).
“And” between values parts separate entries of the source, which are not always exact repeats. Equal values may be shown once.

Key:
[1] = target: T1, Polyunsaturated fatty acid 5-lipoxygenase (Homo sapiens, UniProt P09917); experiment: In vitro inhibition of leukotriene B4 synthesis in human whole blood by inhibiting 5-lipoxygenase; format: tissue-based
T1 sequence (P09917 whole entry): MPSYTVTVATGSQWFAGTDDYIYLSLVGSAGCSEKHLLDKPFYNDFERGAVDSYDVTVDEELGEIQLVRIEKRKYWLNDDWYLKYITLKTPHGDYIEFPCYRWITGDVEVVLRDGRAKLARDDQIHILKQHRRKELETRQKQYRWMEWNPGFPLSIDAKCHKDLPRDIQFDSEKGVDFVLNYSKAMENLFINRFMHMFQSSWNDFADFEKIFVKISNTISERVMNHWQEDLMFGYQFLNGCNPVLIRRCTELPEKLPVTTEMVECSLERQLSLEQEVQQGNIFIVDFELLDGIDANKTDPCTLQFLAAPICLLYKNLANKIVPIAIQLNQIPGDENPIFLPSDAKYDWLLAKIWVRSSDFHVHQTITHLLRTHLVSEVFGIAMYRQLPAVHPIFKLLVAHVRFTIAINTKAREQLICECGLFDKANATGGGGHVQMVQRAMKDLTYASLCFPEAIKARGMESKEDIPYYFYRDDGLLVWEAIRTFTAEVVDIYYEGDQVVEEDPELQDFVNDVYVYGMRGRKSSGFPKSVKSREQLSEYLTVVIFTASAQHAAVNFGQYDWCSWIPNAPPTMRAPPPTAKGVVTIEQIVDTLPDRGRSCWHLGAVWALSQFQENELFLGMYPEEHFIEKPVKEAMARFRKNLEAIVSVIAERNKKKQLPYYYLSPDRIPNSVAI
Outline: (§1)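 Heparinized human whole blood preincubated with compound, then stimulated with calcium ionophore A23187; LTB4 (5-LPO product) and TxB2 (cyclooxygenase product) generation measured.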

[2] = test system: Rattus norvegicus; experiment: Ex vivo potency in for eicosanoid generation in inflammatory exudate of rat 3 hr after peroral administration; format: functional; conditions: po
Outline: (§2)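 Male Alderley Park rats (130-150 g) given a subcutaneous air pouch (20 mL sterile air under halothane, reinflated with 10 mL 3 days later). After a further 3 days, oral dosing (DMSO solution in 0.5% HPMC/0.1% polysorbate 80, 1 mL/kg) or vehicle, then 1 mL of 1% zymosan in saline into the pouch.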

[3] = species on record: Homo sapiens; experiment: In vitro inhibition of leukotriene B4 in human whole blood; format: functional; outline: as §1
[4] = Logarithm of partition coefficient was determined; format: physicochemical; conditions: octanol/water
[5] = test system: Rattus norvegicus; experiment: Ex vivo potency in rat blood for eicosanoid generation 1 hr after peroral administration; format: functional; conditions: po
Outline: (§3)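 Rats dosed orally (1 mL/kg) with compound dissolved in DMSO and suspended in 0.5% (hydroxypropyl)methylcellulose with 0.1% polysorbate 80; controls got vehicle.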

[6] = Aqueous solubility was determined; format: physicochemical; conditions: buffer
[7] = test system: Rattus norvegicus; experiment: Ex vivo potency in rat blood for eicosanoid generation 3 hr after peroral administration; format: functional; conditions: po; outline: as §3
[8] = target: T1, Polyunsaturated fatty acid 5-lipoxygenase; experiment: In vitro inhibition of leukotriene B4 synthesis in human whole blood by inhibiting 5-LPO (5-lipoxygenase); format: tissue-based; outline: as §1
[9] = test system: Rattus norvegicus; experiment: Compound was tested for the generation of eicosanoid in inflammatory exudate after 3 hr peroral administration; format: functional; conditions: po; outline: as §2
[10] = test system: Rattus norvegicus; experiment: Ex vivo potency against rat blood after 1 hr peroral administration; format: functional; conditions: po, 3 h, in the assay text read “after 3 hr” for “after 1 hr”; outline: as §3
[11] = species on record: Mus musculus; experiment: In vitro inhibitory activity against leukotriene synthesis in mouse macrophages; format: functional
[12] = test system: Rattus norvegicus; experiment: Ex vivo potency against rat blood after 3 hr peroral administration; format: functional; conditions: po; outline: as §3
[13] = In vitro inhibition of thromboxane B2 in human whole blood Value; format: tissue-based; outline: as §1

With `CCC(OC)(c1ccc(OCc2ccc3ccccc3c2)cc1)c1nccs1` (stereo not given) the IC50 [1] was 40000 nM.

Compound `COC1(c2cc(F)cc(OCc3ccc4c(c3)oc(=O)n4C)c2)CCOCC1` has an IC50 [1] of 200 nM and an ED50 [2] greater than 1.5 mg/kg.

With `COC1(c2cccc(OCc3ccc4ccccc4c3)c2)CCCOC1` (stereo not given) the IC50 [1] was 1700 nM and the IC50 [3] was 2800 nM.

For `COC1(c2cc(F)cc(OCc3ccc4nccnc4c3)c2)CCOCC1`, the “delta Log P” value [4] was -1.8, the ED50 [2] was 30 mg/kg and the ED50 [5] was 30 mg/kg. For the same compound, the “Delta logS” value [6] was 1.8.

With `COC1(c2cc(F)cc(OCc3ccc4c(c3)n(C)c(=O)n4C)c2)CCOCC1` the IC50 [1] was 80 nM, the “delta Log P” value [4] was -1.7 and the ED50 [2] was 1.5 mg/kg. The “Delta logS” value [6] was 1.

With `COC1(c2cccc(OCc3ccc4ccccc4c3)c2)CCCCOC1` (stereo not given) the IC50 [1] was 2500 nM.

For `COC1(c2cccc(OCC#Cc3ccccc3)c2)CCOCC1`, the IC50 [1] was 70 nM.

For `COC1(c2cccc(OCc3ccc4c(ccc(=O)n4C)c3)c2)CCOCC1`, the “delta Log P” value [4] was -2, the ED50 [2] was 3 mg/kg and the ED50 [7] was 1.5 mg/kg. For the same compound, the “Delta logS” value [6] was 1.8.

For `CCC(OC)(c1cccc(OCC#Cc2ccccc2)c1)c1nccs1` (stereo not given), the IC50 [1] was 900 nM and 1000 nM.

In the case of `COC1(c2cccc(OCc3ccc4ccc(=O)n(C)c4c3)c2)CCOCC1`, the IC50 [1] is reported as 200 nM and the ED50 [7] is reported as greater than 3 mg/kg.

In the case of `COC1(c2cc(F)cc(OCc3ccc4c(c3)sc(=O)n4C)c2)CCOCC1`, the IC50 [1] is reported as 40 nM, the “delta Log P” value [4] is reported as -1.2 and the ED50 [2] is reported as 1.5 mg/kg. For the same compound, the “Delta logS” value [6] was 0.8.

With `COC1(c2cccc(OCc3ccc4ccccc4c3)c2)CCCOCC1` (stereo not given) the IC50 [1] was 200 nM.

With `COC1(c2cccc(OCC#Cc3ccccn3)c2)CCOCC1` the IC50 [1] was 400 nM and the ED50 [5] was 100 mg/kg.

In the case of `COC1(c2cccc(OCc3cccc4c3ccc(=O)n4C)c2)CCOCC1`, the IC50 [1] is reported as 1300 nM and the ED50 [7] is reported as greater than 3 mg/kg.

`CC(C)c1ccc2c(c1)c(SC(C)(C)C)c(CC(C)(C)C(=O)[O-])n2Cc1ccc(Cl)cc1.[Na+]` showed an IC50 [8] of 1100 nM, an ED50 [9] of 2 mg/kg and an ED50 [10] of 3 mg/kg.

`COC1(c2cccc(OCc3ccc4ccccc4c3)c2)CC[S+]([O-])CC1` (stereo not given) showed an IC50 [1] of 4200 nM.

In the case of `COC1(c2cccc(OCc3ccc4ccccc4c3)c2)CCSCC1`, the IC50 [1] is reported as 400 nM and the IC50 [3] is reported as 400 nM.

With `COC1(c2cccc(OCc3ccc4ccccc4c3)c2)CCN(C)CC1` the IC50 [1] was greater than 40000 nM.

`COC(C)(c1cccc(OCc2ccc3ccccc3c2)c1)c1nccs1` (stereo not given) gave an IC50 [1] of 500 nM.

With `COC1(c2cccc(OCc3ccc4ccccc4c3)c2)CCC(=O)CC1` the IC50 [1] was 3400 nM.

`COC1(c2cc(F)cc(OCc3cc4ccccc4n(C)c3=O)c2)CCOCC1` showed an IC50 [1] of 400 nM and an ED50 [2] greater than 1.5 mg/kg.

In the case of `COC(C)(c1nccs1)c1cccc(OCc2ccc3ccccc3c2)c1C` (stereo not given), the IC50 [3] is reported as 1000 nM.

`COC1(c2ccc(OCc3ccc4ccccc4c3)cc2)CCOCC1` gave an IC50 [1] of 19000 nM.

`COC1(c2cccc(OCc3ccc4ccccc4c3)c2)CCS(=O)(=O)CC1` gave an IC50 [1] of 10600 nM.

For `CCOC(C)=O.COC1(c2cc(F)cc(OCc3ncc4ccccc4n3)c2)CCOCC1`, the IC50 [1] was 200 nM, the “delta Log P” value [4] was -1.9 and the ED50 [5] was greater than 10 mg/kg. It also gave a Delta logS [6] of 1.9.

`COC1(c2cccc(OCc3ccc4ccccc4c3)c2C)CCOCC1` showed an IC50 [1] of 600 nM.

Work on `COC1(c2cc(OCc3ccc4ccccc4c3)ccc2C)CCOCC1` yielded an IC50 [1] of 40000 nM.

`COC1(c2cccc(OCc3ccc4ccccc4c3)c2)CCCCC1` gave an IC50 [1] of 2600 nM.

Work on `COC1(c2cccc(OCc3ccc4ccccc4c3)c2)CCOC1` (stereo not given) yielded an IC50 [1] of 700 nM.

`COC1(c2cc(F)cc(OCc3ccc4nc(O)ccc4c3)c2)CCOCC1` gave an IC50 [1] of 600 nM and an ED50 [7] greater than 3 mg/kg.

Work on `COC1(c2cccc(OCc3ccc4ccccc4c3)c2)CCOCC1` yielded an IC50 [1] of 70 nM, an IC50 [11] of 0.5 nM and an ED50 [2] of 10 mg/kg. It also gave an ED50 [5] of 5 mg/kg and an ED50 [7] of 10 mg/kg.

`COC1(c2cc(F)cc(OCc3ccc4c(=O)n(C)ccc4c3)c2)CCOCC1` gave an IC50 [1] of 200 nM and an ED50 [2] greater than 1.5 mg/kg.

For `COC1(c2cc(F)cc(OCc3ccc4c(c3)C(C)(C)C(=O)N4C)c2)CCOCC1`, the IC50 [1] was 80 nM and the ED50 [2] was greater than 1.5 mg/kg.

`CCOC(C)=O.COC1(c2cc(F)cc(OCc3cc4ccccc4nc3O)c2)CCOCC1` showed an ED50 [5] greater than 100 mg/kg.

In the case of `COC1(c2cccc(OCc3ccc4ccccc4c3)c2)COC1`, the IC50 [1] is reported as 2500 nM.

For `COC1(c2cc(F)cc(OCc3ccc4oc(=O)ccc4c3)c2)CCOCC1`, the IC50 [8] was 300 nM and the ED50 [12] was greater than 3 mg/kg.

With `COC1(c2cc(F)cc(OCc3ccc4ncncc4c3)c2)CCOCC1` the IC50 [1] was 200 nM, the “delta Log P” value [4] was -2.1 and the ED50 [5] was greater than 100 mg/kg. For the same compound, the “Delta logS” value [6] was 1.5.

With `COC1(c2cc(F)cc(OCc3ccc4c(c3)ncc(=O)n4C)c2)CCOCC1` the IC50 [1] was 50 nM, the “delta Log P” value [4] was -2.3 and the ED50 [2] was 1.5 mg/kg. The “Delta logS” value [6] was 1.8.

In the case of `COC1(c2cc(F)cc(OCc3ccc4c(ccc(=O)n4C)c3)c2)CCOCC1` [ZD-2138], the IC50 [1] is reported as 20 nM, the “delta Log P” value [4] is reported as -1.7 and the ED50 [2] is reported as 0.3 mg/kg. For the same compound, the ED50 [5] was 1 mg/kg, the ED50 [7] was 0.9 mg/kg and the IC50 [13] was greater than 500000 nM. The “Delta logS” value [6] was 0.9.

Work on `CC(c1cc2ccccc2s1)N(O)C(N)=O` (stereo not given) [ZILEUTON] yielded an ED50 [2] of 3 mg/kg and an IC50 [13] of 40000 nM.
